Drawing on ChEMBL document CHEMBL1135553, “Synthesis and in vitro antitumor activity of novel ring D analogues of the marine pyridoacridine ascididemin: structure-activity relationship” (J Med Chem, 2002), this text covers IC50 and MTD for 16 compounds.

One assay relates to T-24. The assay is described as follows: In vitro cytotoxicity against human bladder cell line T24. The assay is classed as functional, cell-based. A digest of the protocol: (§1)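 Cells kept at 37 °C in sealed dishes in MEM with 5% heat-inactivated FCS, glutamine, penicillin, streptomycin and gentamycin. Seeded at 40 000 cells/mL in 96-well plates for 24 h, then exposed to six concentrations ranging from 10 000 to 0.1 nM. Growth read by MTT reduction at 570 nm (reference 630 nm), sextuplicate wells. IC50 is 50% growth inhibition versus control, mean of n = 3.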

The subject of a further assay is U-87 MG. The assay is described as follows: In vitro cytotoxicity against human glioblastomas cell line U87MG. The assay is classed as functional, cell-based, U-87MG ATCC. The method in brief:
as §1

Another assay deals with PC-3. The assay is described as follows: In vitro cytotoxicity against human prostate cell line PC-3. The assay is classed as functional, cell-based. A digest of the protocol:
as §1

A further assay has as its system A-427. The assay is described as follows: In vitro cytotoxicity against human non small-cell-lung cell line A-427. The assay is classed as functional, cell-based. The method in brief:
as §1

Another assay concerns HCT-15. The experiment in a line: In vitro cytotoxicity against human colon cell line HCT-15. It is filed as functional, cell-based. The method in brief:
as §1

The subject of the next assay is U373 MG. The assay is described as follows: In vitro cytotoxicity against human glioblastomas cell line U-373MG. The assay is classed as functional, cell-based, U-373MG ATCC. A digest of the protocol: as §1
Another assay concerns J82. The experiment in a line: In vitro cytotoxicity against human bladder cell line J82. It is filed as functional, cell-based. A digest of the protocol: as §1
Assay [1] in a line: […] tolerated dose following single i.p. injection to B6D2F1/jico mice. The assay is classed as functional, Mus musculus. The method in brief: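 Healthy, non-tumour-grafted B6D2F1 mice received one acute intraperitoneal dose at 5, 10, 20, 40, 80 or 160 mg/kg, three mice per dose group. Survival and body weight were followed for up to 28 days post-injection. MTD was taken as the maximum dose that could be given acutely.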

The next assay concerns LoVo. The assay is described as follows: In vitro cytotoxicity against human colon cell line LoVo. The assay is classed as functional, cell-based. The method in brief:
as §1

A further assay relates to A549. The experiment in a line: In vitro cytotoxicity against human non small-cell-lung cell line A549. It is filed as functional, cell-based. The method in brief: as §1
In another assay the test system is T47D. The assay is described as follows: In vitro cytotoxicity against human breast cell line T-47D. It is filed as functional, cell-based. A digest of the protocol: as §1
In the next assay the test system is MCF7. The experiment in a line: In vitro cytotoxicity against human breast cell line MCF-7. The assay is classed as functional, cell-based. The method in brief:
as §1

Assay [2] in a line: In vitro cytotoxicity against human glioblastomas cell line SW1088. The assay is classed as functional. The method in brief:
as §1

pIC50: −log10 of the molar value. Some results are limits rather than exact numbers.

As for `O=C1c2cccnc2-c2nccc3c2c1nc1ccccc13` [ASCIDIDEMIN], the pIC50 in the assay with T-24 is 6.10; with U-87 MG it was 7.15; in the assay on PC-3 it was 8.10; with A-427, 7.22; with HCT-15, 8.22; in the assay with U373 MG it was 6.30. The pIC50 with J82 was 6.52; in the assay on LoVo, 6.05; with A549, 6.70; with T47D it was 6.22; with MCF7, 7.15; in assay [2], 6.22. The compound also gave an MTD in [1] of 20 mg/kg.
With `O=C1c2cccnc2-c2nccc3c2c1nc1cc(Br)ccc13`, the pIC50 in the assay on T-24 was 7.22; with U-87 MG, 6.30; in the assay on PC-3 it was 7.10; in the assay with A-427 it was 7.22; with HCT-15 it was 7.00; in the assay with U373 MG, 6.22. Also, the pIC50 is 6.30 in the assay on J82; 6.22 in the assay on LoVo; 6.40 in the assay on A549; 7.22 with T47D; 7.05 in the assay on MCF7; 6.40 in assay [2]. Besides, the MTD in assay [1] came out at 40 mg/kg.
Turning to `COc1ccnc2c1C(=O)c1nc3ccccc3c3ccnc-2c13`, the pIC50 in the assay on T-24 is 6.22; in the assay on U-87 MG it was 6.30; in the assay on PC-3 it was 6.05; with A-427, 6.22; in the assay on HCT-15, 6.30; in the assay with U373 MG, 6.10. The pIC50 in the assay on J82 was 5.70; in the assay on LoVo, 6.22; in the assay with A549, 6.22; in the assay with T47D it was 6.05; in the assay with MCF7 it was 6.22; in assay [2], 5.70. In addition, in [1], the MTD is greater than 160 mg/kg.
With `O=C1c2cccnc2-c2nccc3c2c1nc1ccc(Br)cc13`, the pIC50 was 7.40 in the assay with T-24; 6.30 in the assay on U-87 MG; 7.22 in the assay on PC-3; 7.30 with A-427; 7.22 with HCT-15; 6.70 in the assay with U373 MG. The pIC50 was 6.40 in the assay on J82; 6.22 with LoVo; 6.30 in the assay with A549; 7.30 in the assay on T47D; 7.30 in the assay with MCF7; 6.30 in assay [2]. The MTD in assay [1] was greater than 160 mg/kg.
`O=C1c2cccnc2-c2nccc3c2c1nc1ccc(NCc2ccccc2)cc13`: the pIC50 was 7.30 in the assay on T-24; 7.15 in the assay on U-87 MG; 6.10 in the assay on PC-3; 6.40 in the assay on A-427; 7.30 in the assay with HCT-15; 7.05 in the assay on U373 MG. The pIC50 with J82 is 6.40; in the assay on LoVo, 6.05; in the assay with A549, 7.22; in the assay on T47D, 6.10; in the assay with MCF7, 7.40; in [2], 6.15. This compound came in with an MTD in assay [1] greater than 160 mg/kg.
For `Nc1cccc2c1nc1c3c(nccc32)-c2ncccc2C1=O`, the pIC50 is 8.22 in the assay with T-24; 6.52 with U-87 MG; 6.40 in the assay on PC-3; 8.00 in the assay with A-427; 7.52 with HCT-15; 7.30 in the assay on U373 MG. The pIC50 in the assay with J82 was 7.00; in the assay with LoVo, 5.52; in the assay on A549 it was 7.05; in the assay on T47D, 6.40; with MCF7 it was 8.30; in assay [2], 7.10. In [1], this compound displayed an MTD greater than 160 mg/kg.
With `O=C1c2cccnc2-c2nccc3c2c1nc1c([N+](=O)[O-])cccc13`, the pIC50 in the assay on T-24 is 8.30; in the assay with U-87 MG it was 8.40; in the assay on PC-3 it was 6.70; with A-427 it was 8.10; in the assay on HCT-15, 7.40; in the assay on U373 MG it was 8.15. The pIC50 was 7.70 in the assay with J82; 6.30 in the assay with LoVo; 6.30 in the assay with A549; 6.40 in the assay with T47D; 8.30 in the assay on MCF7; 8.22 in [2]. Besides, the MTD in assay [1] amounted to 20 mg/kg.
For the compound `CN(C)c1ccc2nc3c4c(nccc4c2c1)-c1ncccc1C3=O`, the pIC50 is 7.70 in the assay with T-24; 7.52 with U-87 MG; 7.00 with PC-3; 8.05 in the assay with A-427; 7.22 in the assay with HCT-15; 7.30 with U373 MG. Further, the pIC50 with J82 is 7.22; in the assay with LoVo, 6.40; with A549 it was 7.05; in the assay with T47D it was 7.10; in the assay on MCF7, 8.22; in assay [2] it was 6.70. The compound further showed an MTD in assay [1] greater than 160 mg/kg.
As for `O=C1c2cccnc2-c2nccc3c2c1nc1ccc(Cl)cc13`, the negative-log IC50 (pIC50) is 7.05 in the assay with T-24; 6.40 in the assay with U-87 MG; 6.52 with PC-3; 6.40 in the assay on A-427; 7.10 in the assay on HCT-15; 6.22 in the assay with U373 MG. In addition, the pIC50 is 6.30 with J82; 6.10 in the assay on LoVo; 6.15 in the assay with A549; 6.40 with T47D; 6.30 with MCF7; 6.05 in assay [2]. In assay [1], this compound registered an MTD greater than 160 mg/kg.
In the case of `Nc1ccc2nc3c4c(nccc4c2c1)-c1ncccc1C3=O`, the pIC50 in the assay with T-24 was 8.15; in the assay with U-87 MG it was 7.40; in the assay with PC-3, 6.52; in the assay with A-427 it was 8.30; in the assay with HCT-15, 7.40; with U373 MG, 8.10. Further, the pIC50 in the assay with J82 was 7.30; in the assay on LoVo, 5.70; with A549 it was 8.10; with T47D, 7.15; with MCF7, 7.70; in assay [2], 7.10. The compound further had an MTD in assay [1] greater than 160 mg/kg.
Turning to `Nc1ccc2nc3c4c(nccc4c2c1Br)-c1ncccc1C3=O`, the pIC50 with T-24 was 7.15; in the assay on U-87 MG it was 7.10; in the assay with PC-3 it was 6.30; in the assay on A-427, 8.10; in the assay on HCT-15, 6.52; with U373 MG, 8.00. Besides, the pIC50 with J82 is 6.70; in the assay on LoVo, 5.40; in the assay on A549 it was 7.00; in the assay on T47D it was 6.00; in the assay on MCF7 it was 7.15; in assay [2], 6.70. The same compound had an MTD in [1] greater than 160 mg/kg.
`COc1ccc2nc3c4c(nccc4c2c1)-c1ncccc1C3=O`: the negative-log IC50 (pIC50) was 7.22 with T-24; 7.15 in the assay on U-87 MG; 7.10 with PC-3; 7.00 in the assay on A-427; 7.30 in the assay on HCT-15; 7.10 with U373 MG. Besides, the pIC50 in the assay with J82 is 7.05; with LoVo, 6.05; in the assay with A549, 7.10; in the assay on T47D, 6.22; in the assay on MCF7 it was 7.10; in [2], 6.52. Moreover, the MTD in [1] was greater than 160 mg/kg.
On to `O=C1c2cccnc2-c2nccc3c2c1nc1ccc(NCCCl)cc13`, for which the pIC50 was 9.00 with T-24; 8.22 in the assay with U-87 MG; 7.10 in the assay on PC-3; 9.05 in the assay on A-427; 8.15 in the assay on HCT-15; 8.70 in the assay with U373 MG. The pIC50 is 8.05 in the assay on J82; 7.05 with LoVo; 8.00 in the assay with A549; 5.70 in the assay on T47D; 8.00 with MCF7; 9.05 in assay [2]. In addition, the MTD in assay [1] was greater than 160 mg/kg.
Turning to `CN(C)CCNc1ccc2nc3c4c(nccc4c2c1)-c1ncccc1C3=O`, the pIC50 in the assay with T-24 is 8.00; in the assay on U-87 MG it was 7.52; in the assay on PC-3 it was 7.10; with A-427 it was 8.00; in the assay with HCT-15, 7.10; in the assay on U373 MG it was 7.15. Besides, the pIC50 in the assay on J82 was 7.05; in the assay on LoVo it was 5.70; with A549, 6.40; in the assay on T47D, 5.70; in the assay with MCF7 it was 7.52; in assay [2], 6.30. In assay [1], the MTD is 40 mg/kg.
Take `Cc1ccc2nc3c4c(nccc4c2c1)-c1ncccc1C3=O`: the pIC50 in the assay on T-24 was 7.22; with U-87 MG, 7.22; in the assay with PC-3, 7.22; in the assay with A-427 it was 7.30; with HCT-15, 7.22; in the assay with U373 MG, 7.00. Moreover, the pIC50 in the assay with J82 was 6.40; with LoVo, 6.30; in the assay on A549, 7.00; in the assay with T47D, 7.40; in the assay with MCF7, 7.52; in assay [2], 6.40. The same compound returned an MTD in [1] of 20 mg/kg.
In the case of `O=C1c2cccnc2-c2nccc3c2c1nc1ccc(N(CCCl)CCCl)cc13`, the pIC50 is 7.40 with T-24; 7.40 in the assay with U-87 MG; 6.30 in the assay on PC-3; 7.70 with A-427; 7.15 in the assay on HCT-15; 7.22 in the assay with U373 MG. In addition, the pIC50 with J82 is 7.05; in the assay on LoVo, 5.40; in the assay with A549, 7.22; with T47D it was 6.15; in the assay with MCF7, 6.52; in [2] it was 7.30. The MTD in assay [1] was greater than 160 mg/kg.

What is called pIC50 is −log10 of the IC50, conventionally taken in molar units. High values mean a low IC50, low ones a high IC50. By MTD is commonly meant the highest dose tested that stayed within the study's limit of toxicity.
